{
  "source": "ChEMBL document CHEMBL4038281",
  "about": "“Competitive protein tyrosine phosphatase 1B (PTP1B) inhibitors, prenylated caged xanthones from Garcinia hanburyi and their inhibitory mechanism” (Bioorg Med Chem, 2017)",
  "key": {"[1]": {"target": "T1, Tyrosine-protein phosphatase non-receptor type 1 (Homo sapiens) (UniProt P18031)", "T1 sequence (whole entry)": "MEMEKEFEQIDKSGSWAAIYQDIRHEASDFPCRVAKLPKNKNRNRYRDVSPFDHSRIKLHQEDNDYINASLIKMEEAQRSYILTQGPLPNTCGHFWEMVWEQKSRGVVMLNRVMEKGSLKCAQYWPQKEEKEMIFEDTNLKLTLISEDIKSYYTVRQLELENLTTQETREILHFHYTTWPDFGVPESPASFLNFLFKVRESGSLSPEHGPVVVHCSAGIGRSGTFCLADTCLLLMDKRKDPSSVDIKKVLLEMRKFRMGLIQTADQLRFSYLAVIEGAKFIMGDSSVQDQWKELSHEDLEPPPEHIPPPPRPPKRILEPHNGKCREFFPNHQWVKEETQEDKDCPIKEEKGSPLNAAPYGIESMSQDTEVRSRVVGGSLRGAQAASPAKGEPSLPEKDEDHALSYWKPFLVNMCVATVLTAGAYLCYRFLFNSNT", "experiment": "Inhibition of recombinant human PTP1B (1 to 322 residues) expressed in Escherichia coli using pNPP as substrate incubated for 10 mins measured for 30 mins by spectrometric analysis", "procedure,_shortened": "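Enzyme (1 mg/mL stock) was mixed with sample in DMSO and 4 mM pNPP stock in 25 mM Tris-HCl pH 7.5, 1 mM EDTA, 2 mM b-mercaptoethanol and 1 mM DTT.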"}, "[2]": {"target": "T1, Tyrosine-protein phosphatase non-receptor type 1 (Homo sapiens)", "conditions": "457.3 to 1829.3 uM"}, "[3]": {"target": "T1, Tyrosine-protein phosphatase non-receptor type 1 (Homo sapiens)", "conditions": "0.47 uM"}, "[4]": {"target": "T1, Tyrosine-protein phosphatase non-receptor type 1 (Homo sapiens)", "conditions": "12.4 to 49.6 uM"}, "[5]": {"target": "T1, Tyrosine-protein phosphatase non-receptor type 1 (Homo sapiens)", "experiment": "Competitive inhibition of recombinant human PTP1B (1 to 322 residues) expressed in Escherichia coli at 11.8 to 47.2 uM using pNPP as substrate by Line-weaver burk plot method", "procedure,_shortened": "(§1)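 Kinetics with pNPP substrate in 25 mM Tris-HCl (pH 7.5), 1 mM EDTA, 2 mM b-mercaptoethanol, 1 mM DTT, 37 °C. Initial velocities were recorded at several substrate and inhibitor concentrations and read at 405 nm. Vmax and Km came from Lineweaver-Burk plots, and the Kik/Kiv ratio was calculated per Yang et al.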"}, "[6]": {"target": "T1, Tyrosine-protein phosphatase non-receptor type 1 (Homo sapiens)", "conditions": "11.7 to 47.1 uM"}, "[7]": {"target": "T1, Tyrosine-protein phosphatase non-receptor type 1 (Homo sapiens)", "conditions": "49.5 to 198.1 uM"}, "[8]": {"target": "T1, Tyrosine-protein phosphatase non-receptor type 1 (Homo sapiens)", "experiment": "Competitive inhibition of recombinant human PTP1B (1 to 322 residues) expressed in Escherichia coli at 52.6 to 210.6 uM using pNPP as substrate by Line-weaver burk plot method", "procedure,_shortened": "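PTP1B activity was followed by pNPP hydrolysis at 405 nm in 25 mM Tris-HCl pH 7.5 with 1 mM EDTA, 2 mM b-mercaptoethanol and 1 mM DTT, at 37 °C, with compound added in DMSO. Initial velocities were taken across substrate and inhibitor concentrations. Km and Vmax came from Lineweaver-Burk plots, with Dixon plots also used, and the Kik/Kiv ratio was calculated after Yang et al.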"}, "[9]": {"target": "T1, Tyrosine-protein phosphatase non-receptor type 1 (Homo sapiens)", "experiment": "Competitive inhibition of recombinant human PTP1B (1 to 322 residues) expressed in Escherichia coli at 99.4 to 397.8 uM using pNPP as substrate by Line-weaver burk plot method", "procedure,_shortened": "as §1"}},
  "note": "Active and inactive are the calls of the source. The rule behind the calls is not given here.",
  "data": [
    {"smiles": "CC(C)=CCc1c2c(c(O)c3c1O[C@]14C(=C[C@@H]5C[C@H]1C(C)(C)O[C@@]4(/C=C(/C)CO)C5=O)C3=O)C=CC(C)(C)O2", "values": [
      {"measurement": "inhibition", "setting": "[1]", "value": "Dose-dependent effect"},
      {"measurement": "inhibition", "setting": "[2]", "value": "Active"}
    ]},
    {"smiles": "CC(C)=CCC[C@]1(C)C=Cc2c(O)c3c(c(CC=C(C)C)c2O1)O[C@]12C(=C[C@@H]4C[C@H]1C(C)(C)O[C@@]2(C/C=C(/C)C(=O)O)C4=O)C3=O", "values": [
      {"measurement": "TDI", "setting": "[3]", "value": "Active"},
      {"measurement": "inhibition", "setting": "[4]", "value": "Active"},
      {"measurement": "inhibition", "setting": "[1]", "value": "Dose-dependent effect"}
    ]},
    {"smiles": "CO[C@@H]1C2C(=O)c3c(O)c4c(c(CC=C(C)C)c3O[C@@]23[C@H]2C[C@@H]1C(=O)[C@]3(C/C=C(/C)C(=O)O)OC2(C)C)O[C@](C)(CCC=C(C)C)C=C4", "note": "(stereo not given in full)", "values": [
      {"measurement": "inhibition", "setting": "[5]", "value": "Active"},
      {"measurement": "inhibition", "setting": "[1]", "value": "Dose-dependent effect"}
    ]},
    {"smiles": "CO[C@@H]1C2C(=O)c3c(O)c(C/C=C(\\C)CCC=C(C)C)c(O)c(CC=C(C)C)c3O[C@@]23[C@H]2C[C@@H]1C(=O)[C@]3(C/C=C(/C)C(=O)O)OC2(C)C", "note": "(stereo not given in full)", "values": [
      {"measurement": "inhibition", "setting": "[1]", "value": "Dose-dependent effect"},
      {"measurement": "inhibition", "setting": "[6]", "value": "Active"}
    ]},
    {"smiles": "CC(C)=CCC/C(C)=C/Cc1c(O)c(CC=C(C)C)c2c(c1O)C(=O)C1=C[C@@H]3C[C@H]4C(C)(C)O[C@@](C/C=C(/C)C(=O)O)(C3=O)[C@@]14O2", "values": [
      {"measurement": "inhibition", "setting": "[7]", "value": "Active"},
      {"measurement": "inhibition", "setting": "[1]", "value": "Dose-dependent effect"}
    ]},
    {"smiles": "CO[C@@H]1C2C(=O)c3c(O)c4c(c(CC=C(C)C)c3O[C@@]23[C@H]2C[C@@H]1C(=O)[C@]3(C/C=C(/C)C(=O)O)OC2(C)C)OC(C)(C)C=C4", "note": "(stereo not given in full)", "values": [
      {"measurement": "inhibition", "setting": "[1]", "value": "Dose-dependent effect"},
      {"measurement": "inhibition", "setting": "[8]", "value": "Active"}
    ]},
    {"smiles": "COC1=C2C(=O)c3c(O)c4c(c(CC=C(C)C)c3O[C@@]23[C@H]2C[C@@H]1C(=O)[C@]3(CC=C(C)C)OC2(C)C)O[C@](C)(CCC=C(C)C)C=C4", "values": [
      {"measurement": "inhibition", "setting": "[1]", "value": "Dose-dependent effect"},
      {"measurement": "inhibition", "setting": "[9]", "value": "Active"}
    ]}
  ]
}
